One test relates to RAW264.7. In words: Inhibition of LPS-induced NF-kappaB transcriptional activation expressed in mouse RAW264.7 cells assessed as NF-kappaB activity at 10 uM treated after LPS challenge measured after 24 hrs by luciferase reporter gene assay relative to control. It is filed as cell-based. The method in brief: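 RAW 264.7 cells, about 1 10^5 per well, were seeded 24 h before co-transfection (lipofectamine plus) with pAP-1-Luc or pNF-κB-Luc plus the pGL-hRluc internal control. At 48 h post-transfection, E. coli 0111:B4 LPS (100 ng/mL final) was added for 6 h. Compound in DMSO (10 µM final) was then added and cells were harvested 24 h later. Dual-luciferase readout: firefly/Renilla ratio expressed as multiples of the untreated control, mean SEM, n = 3. Paired Student's t-test.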
In general terms: Reporter assays use an easily measured gene product as a stand-in for the process of interest.

Test [1] is described as follows: Inhibition of LPS-induced AP1 transcriptional activation expressed in mouse RAW264.7 cells assessed as AP1 activity at 10 uM treated after LPS challenge measured after 24 hrs by luciferase reporter gene assay relative to control.

These results are taken from ChEMBL document CHEMBL1152520.

For the molecule `C[C@@]12CC[C@@H]3[C@@](C/C1=N\O)(C2)[C@@H](O)C[C@H]1[C@@]3(C)[C@@H](O)CC[C@@]1(C)C(=O)O`, the luciferase ratio in the test with RAW264.7 was 0.26. In addition, the Activity in test [1] is 3.37.

For the molecule `C[C@@]12CC[C@@H]3[C@@](CC[C@H]4[C@@]3(C)CCC[C@@]4(C)C(=O)O)(C/C1=N\O)C2`, the luciferase ratio in the test with RAW264.7 is 0.15. Moreover, the Activity in test [1] worked out at 4.87.

Consider `C[C@@]12CC[C@H]3[C@]4(C)CCC[C@@](C)(C(=O)O)[C@H]4C[C@H](O)[C@]3(C/C1=N\O)C2`, for which the luciferase ratio in the test on RAW264.7 was determined as 0.16. Further, the Activity in test [1] was determined as 2.69.

For `C[C@@]12CC[C@@H]3[C@@](CC[C@H]4[C@@]3(C)CCC[C@@]4(C)C(=O)O)(CC(=O)O1)C2`, the luciferase ratio in the test on RAW264.7 is 0.2. Further, the Activity in test [1] stood at 2.38.

For the molecule `C[C@@]12CC[C@@H]3[C@@](CC1=O)(C2)[C@@H](O)C[C@H]1[C@@]3(C)[C@@H](O)CC[C@@]1(C)C(=O)O`, the luciferase ratio in the test on RAW264.7 was found to be 0.16. Moreover, the Activity in test [1] came to 2.98.

On to `C[C@@]12CC[C@@H]3[C@@](CC[C@H]4[C@@]3(C)CCC[C@@]4(C)C(=O)O)(CC(=O)N1)C2`, for which, in the test with RAW264.7, the luciferase ratio was found to be 0.15. Besides, the Activity in test [1] came to 3.19.

With `CC1=CC[C@@H]2[C@](CC#N)(CC[C@H]3[C@@]2(C)CCC[C@@]3(C)C(=O)O)C1`, the luciferase ratio in the test on RAW264.7 worked out at 0.18. Further, the Activity in test [1] worked out at 2.22.

In the case of `C[C@@]12CC[C@@H]3[C@@](CC[C@H]4[C@@]3(C)[C@@H](O)CC[C@@]4(C)C(=O)O)(C/C1=N\O)C2`, the luciferase ratio in the test with RAW264.7 was 0.13. Besides, in test [1], the Activity stood at 3.52.

For the molecule `CC1=C[C@@]2(CC#N)CC[C@H]3[C@@](C)(CCC[C@@]3(C)C(=O)O)[C@@H]2CC1`, the luciferase ratio in the test on RAW264.7 was 0.22. In addition, the Activity in test [1] worked out at 2.85.
